In paper PMC7610571 (Nature chemical biology, 2020):

Columns and labels:
NUDT15 [1] = details: read-out: Km of NUDT15 for 6-thio-dGTP; cited from earlier work
NUDT15 [2] = target: T1, NUDT15 (Homo sapiens, UniProt Q9NV35); assay: Enzyme-coupled malachite green; format: biochemical; details: MG assay
T1 sequence (Q9NV35 1-164): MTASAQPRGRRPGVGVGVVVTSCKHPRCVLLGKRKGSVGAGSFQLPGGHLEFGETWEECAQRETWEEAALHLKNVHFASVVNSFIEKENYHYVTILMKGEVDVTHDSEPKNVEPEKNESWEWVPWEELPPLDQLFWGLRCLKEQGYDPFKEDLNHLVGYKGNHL
In short: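 Excess E. coli pyrophosphatase (0.4 U/mL) added for 20 min, then malachite green for 15 min; A630 read. Buffer-only wells served as the full-inhibition control. Two experiments, each in duplicate.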

NUDT15 [3] = target: T1, NUDT15; assay: PPiLight inorganic pyrophosphate assay, 6-thio-dGTPase activity; format: biochemical
In short: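 6-thio-dGTPase activity of 10 nM NUDT15 in 100 mM Tris acetate pH 7.5, 40 mM NaCl, 100 mM Mg acetate, 1 mM DTT, with 2.5 μM 6-thio-dGTP. Test-compound dilution series ran 13.3 μM–75 pM or 15 μM–2.2 nM, depending on compound. Shaken 30 min at 22 °C; formed PPi detected by PPiLight luminescence.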

NUDT15 [4] = target: T1, NUDT15; assay: Differential scanning fluorimetry; format: binding; details: over the DMSO control, dose-dependent
[5] = system: BJ-RAS cells versus BJ-hTERT cells; assay: Resazurin viability assay, isogenic fibroblasts; format: cell-based, human
NB4 cells = assay: Alkaline comet assay; format: cell-based, human; details: NB4, 10 μM TH1760 + 6-TG, 48 h
NB4 and HL-60 cells = assay: Thiopurine/TH1760 dose-matrix, resazurin viability; format: cell-based, human; details: combined with 6-TG or 6-MP, dose-dependent
In short: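 NB4 and HL-60 cells treated with a dose matrix of 6-TG or 6-MP combined with test compound (pre-treatment 3 h). Resazurin read-out four days after treatment (544/590 nm), viability normalised to DMSO controls. Relative viabilities used for EC50 fitting and SynergyFinder synergy scores. Knockdown matrix in NB4 shRNA lines: 96 h, n=2.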

| SMILES | Km (NUDT15 [1]) [µM] | improvement of potency compared to hit compound TH884 (NUDT15 [2]) | potency improvement as compared to TH884 (NUDT15 [3]) | increase of NUDT15 melting temperature (NUDT15 [4]) [°C] | sensitization to 6-TG, tumorigenic versus non-transformed cells [5] | 6-TG-induced DNA damage (comet tail moment) (NB4 cells) | reduction of thiopurine EC50 values (NB4 and HL-60 cells) |
| --- | --- | --- | --- | --- | --- | --- | --- |
| Nc1nc2c(ncn2[C@H]2C[C@H](O)[C@@H](COP(=O)(O)OP(=O)(O)OP(=O)(O)O)O2)c(=S)[nH]1 [Compound 6-thio-dGTP, 6-thio-dGTP] | 2 |  |  |  |  |  |  |
| O=C(c1ccc2[nH]ccc2c1)N1CCN(S(=O)(=O)c2ccc3[nH]c(=O)oc3c2)CC1 [Compound 18] |  | more than 200 fold | over 200 fold | > 10 | preferentially sensitized BJ-RAS cells to 6-TG versus their non-transformed counterpart BJ-hTERT cells | potentiated 6-TG-induced DNA damage in NB4 cells | ~ 10 fold |
